Source: ChEMBL document CHEMBL4706746, “Structural and in Vitro Functional Characterization of a Menthyl TRPM8 Antagonist Indicates Species-Dependent Regulation” (ACS Med Chem Lett, 2021)

Legend:
Type in all cases: cell-based
[1] = target: T1, Transient receptor potential cation channel subfamily M member 8 (Rattus norvegicus, UniProt Q8R455); test: Antagonist activity at recombinant rat TRPM8 stably expressed in HEK293 cells assessed as inhibition of icilin-induced intracellular calcium level preincubated for 5 mins followed by icilin addition by Fluo-4Am dye based fluorescence assay
[2] = target: Transient receptor potential cation channel subfamily A member 1 (Rattus norvegicus, UniProt Q6RI86); test: Agonist activity at recombinant rat TRPA1 stably expressed in HEK293 cells assessed as increase in intracellular calcium release by Fluo-4AM dye based fluorescence assay
[3] = target: T2, Transient receptor potential cation channel subfamily M member 8 (Homo sapiens, UniProt Q7Z2W7); test: Antagonist activity at recombinant human TRPM8 stably expressed in HEK293 cells assessed as inhibition of menthol-induced intracellular calcium level by Fluo-4NW probe based fluorescence assay
How it was run: (§1)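 Fluo-4 NW calcium imaging in HEK293 cells expressing human or rat TRPM8. Agonist was 500 nM icilin or 100 μM menthol, with test compound at 0.1–10 μM. IC50 was taken from concentration–response curves. Mean ± SEM, n = 3, N = 3.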
Target sequence in this assay (Q7Z2W7 whole entry): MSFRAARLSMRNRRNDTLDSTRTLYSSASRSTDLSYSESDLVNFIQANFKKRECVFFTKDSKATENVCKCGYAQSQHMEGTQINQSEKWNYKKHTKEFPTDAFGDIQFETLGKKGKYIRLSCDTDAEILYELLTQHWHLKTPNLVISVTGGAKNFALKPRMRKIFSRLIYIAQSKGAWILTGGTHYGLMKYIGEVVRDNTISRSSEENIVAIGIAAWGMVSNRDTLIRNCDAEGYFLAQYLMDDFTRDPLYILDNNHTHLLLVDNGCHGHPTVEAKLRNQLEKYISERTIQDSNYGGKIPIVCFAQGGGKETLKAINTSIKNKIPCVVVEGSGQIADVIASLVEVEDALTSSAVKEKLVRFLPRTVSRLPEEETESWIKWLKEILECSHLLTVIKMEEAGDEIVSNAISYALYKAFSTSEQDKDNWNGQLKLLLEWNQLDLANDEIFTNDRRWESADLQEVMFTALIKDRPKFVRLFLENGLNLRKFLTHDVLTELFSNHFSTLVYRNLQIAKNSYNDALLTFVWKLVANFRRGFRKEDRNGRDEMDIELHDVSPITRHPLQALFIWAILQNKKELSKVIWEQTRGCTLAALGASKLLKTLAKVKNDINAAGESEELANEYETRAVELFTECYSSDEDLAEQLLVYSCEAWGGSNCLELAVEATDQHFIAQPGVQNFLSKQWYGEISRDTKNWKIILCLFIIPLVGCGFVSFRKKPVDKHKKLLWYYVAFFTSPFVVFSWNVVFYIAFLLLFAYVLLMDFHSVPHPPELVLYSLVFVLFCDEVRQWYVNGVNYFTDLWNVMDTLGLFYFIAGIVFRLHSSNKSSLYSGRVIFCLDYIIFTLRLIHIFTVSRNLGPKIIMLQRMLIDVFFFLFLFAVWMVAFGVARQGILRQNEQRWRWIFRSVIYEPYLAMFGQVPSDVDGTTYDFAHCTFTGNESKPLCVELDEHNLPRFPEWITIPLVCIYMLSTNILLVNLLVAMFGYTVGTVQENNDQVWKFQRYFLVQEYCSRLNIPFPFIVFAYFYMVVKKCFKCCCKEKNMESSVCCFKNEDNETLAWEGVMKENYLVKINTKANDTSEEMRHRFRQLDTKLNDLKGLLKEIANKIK

[4] = target: T2, Transient receptor potential cation channel subfamily M member 8; test: Antagonist activity at recombinant human TRPM8 stably expressed in HEK293 cells assessed as inhibition of icilin-induced intracellular calcium level by Fluo-4NW probe based fluorescence assay; how it was run: as §1
Target sequence in this assay (Q7Z2W7 whole entry): as above

[5] = target: T1, Transient receptor potential cation channel subfamily M member 8; test: Antagonist activity at recombinant rat TRPM8 stably expressed in HEK293 cells assessed as inhibition of menthol-induced intracellular calcium level by Fluo-4NW probe based fluorescence assay; how it was run: as §1
[6] = target: T1, Transient receptor potential cation channel subfamily M member 8; test: Antagonist activity at recombinant rat TRPM8 stably expressed in HEK293 cells assessed as inhibition of icilin-induced intracellular calcium level by Fluo-4NW probe based fluorescence assay; how it was run: as §1
[7] = target: T2, Transient receptor potential cation channel subfamily M member 8; test: Antagonist activity at recombinant human TRPM8 transiently expressed in HEK293 cells assessed as inhibition of menthol-induced calcium flux by whole-cell patch-clamp electrophysiological method
How it was run: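 Whole-cell patch clamp of HEK293 cells transiently transfected with human TRPM8. Currents were evoked by 500 μM menthol and recorded at +80 mV. Test compound was applied at 1 nM–0.1 mM. Currents were normalized and fitted for IC50. n = 3 cells, SEM.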
Target sequence in this assay (Q7Z2W7 whole entry): as above

[8] = target: Transient receptor potential cation channel subfamily A member 1 (Homo sapiens) (UniProt O75762); test: Agonist activity at recombinant human TRPA1 stably expressed in HEK293 cells at 66.7 uM measured after 180 secs by Fluo-8 Calcium dye based fluorescence assay relative to control; details: time 180.0 sec
How it was run: (§2)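 Ca2+ flux assay in HEK293 cells stably expressing human TRPA1 or TRPV1. Test concentrations were 66.7–333 μM, applied alone. Response is expressed as % activation, normalized to the Emax agonist concentration: AITC 300 μM for TRPA1, capsaicin 3 μM for TRPV1. n = 3.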

[9] = target: Transient receptor potential cation channel subfamily A member 1 (Homo sapiens) (UniProt O75762); test: Agonist activity at recombinant human TRPA1 stably expressed in HEK293 cells at 133 uM measured after 180 secs by Fluo-8 Calcium dye based fluorescence assay relative to control; details: time 180.0 sec; how it was run: as §2
[10] = target: Transient receptor potential cation channel subfamily A member 1 (Homo sapiens) (UniProt O75762); test: Agonist activity at recombinant human TRPA1 stably expressed in HEK293 cells at 200 uM measured after 180 secs by Fluo-8 Calcium dye based fluorescence assay relative to control; details: time 180.0 sec; how it was run: as §2
[11] = target: Transient receptor potential cation channel subfamily A member 1 (Homo sapiens) (UniProt O75762); test: Agonist activity at recombinant human TRPA1 stably expressed in HEK293 cells at 267 uM measured after 180 secs by Fluo-8 Calcium dye based fluorescence assay relative to control; details: time 180.0 sec; how it was run: as §2
[12] = target: Transient receptor potential cation channel subfamily A member 1 (Homo sapiens) (UniProt O75762); test: Agonist activity at recombinant human TRPA1 stably expressed in HEK293 cells at 333 uM measured after 180 secs by Fluo-8 Calcium dye based fluorescence assay relative to control; details: time 180.0 sec; how it was run: as §2
[13] = target: Transient receptor potential cation channel subfamily A member 1 (Homo sapiens) (UniProt O75762); test: Antagonist activity at recombinant human TRPA1 stably expressed in HEK293 cells assessed as inhibition of AITC-induced calcium flux at 66.7 uM preincubated for 5 mins followed by AITC addition and measured after 180 secs by Fluo-8 Calcium dye based fluorescence assay relative to control; details: time 8.0 min
How it was run: (§3)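 Ca2+ flux assay in HEK293 cells stably expressing human TRPA1 or TRPV1. Test compound was given at 66.7–333 μM, then cells were challenged with agonist at its EC80: AITC 10 μM for TRPA1, capsaicin 0.1 μM for TRPV1. % inhibition is normalized to the EC80 agonist response. n = 3.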

[14] = target: Transient receptor potential cation channel subfamily A member 1 (Homo sapiens) (UniProt O75762); test: Antagonist activity at recombinant human TRPA1 stably expressed in HEK293 cells assessed as inhibition of AITC-induced calcium flux at 133 uM preincubated for 5 mins followed by AITC addition and measured after 180 secs by Fluo-8 Calcium dye based fluorescence assay relative to control; details: time 8.0 min; how it was run: as §3
[15] = target: Transient receptor potential cation channel subfamily A member 1 (Homo sapiens) (UniProt O75762); test: Antagonist activity at recombinant human TRPA1 stably expressed in HEK293 cells assessed as inhibition of AITC-induced calcium flux at 200 uM preincubated for 5 mins followed by AITC addition and measured after 180 secs by Fluo-8 Calcium dye based fluorescence assay relative to control; details: time 8.0 min; how it was run: as §3
[16] = target: Transient receptor potential cation channel subfamily A member 1 (Homo sapiens) (UniProt O75762); test: Antagonist activity at recombinant human TRPA1 stably expressed in HEK293 cells assessed as inhibition of AITC-induced calcium flux at 267 uM preincubated for 5 mins followed by AITC addition and measured after 180 secs by Fluo-8 Calcium dye based fluorescence assay relative to control; details: time 8.0 min; how it was run: as §3
[17] = target: Transient receptor potential cation channel subfamily A member 1 (Homo sapiens) (UniProt O75762); test: Antagonist activity at recombinant human TRPA1 stably expressed in HEK293 cells assessed as inhibition of AITC-induced calcium flux at 333 uM preincubated for 5 mins followed by AITC addition and measured after 180 secs by Fluo-8 Calcium dye based fluorescence assay relative to control; details: time 8.0 min; how it was run: as §3
[18] = target: Transient receptor potential cation channel subfamily V member 1 (Homo sapiens) (UniProt Q8NER1); test: Agonist activity at recombinant human TRPV1 stably expressed in HEK293 cells at 66.7 uM measured after 180 secs by Fluo-8 Calcium dye based fluorescence assay relative to control; details: time 180.0 sec; how it was run: as §2
[19] = target: Transient receptor potential cation channel subfamily V member 1 (Homo sapiens) (UniProt Q8NER1); test: Agonist activity at recombinant human TRPV1 stably expressed in HEK293 cells at 133 uM measured after 180 secs by Fluo-8 Calcium dye based fluorescence assay relative to control; details: time 180.0 sec; how it was run: as §2
[20] = target: Transient receptor potential cation channel subfamily V member 1 (Homo sapiens) (UniProt Q8NER1); test: Agonist activity at recombinant human TRPV1 stably expressed in HEK293 cells at 200 uM measured after 180 secs by Fluo-8 Calcium dye based fluorescence assay relative to control; details: time 180.0 sec; how it was run: as §2
[21] = target: Transient receptor potential cation channel subfamily V member 1 (Homo sapiens) (UniProt Q8NER1); test: Agonist activity at recombinant human TRPV1 stably expressed in HEK293 cells at 267 uM measured after 180 secs by Fluo-8 Calcium dye based fluorescence assay relative to control; details: time 180.0 sec; how it was run: as §2
[22] = target: Transient receptor potential cation channel subfamily V member 1 (Homo sapiens) (UniProt Q8NER1); test: Agonist activity at recombinant human TRPV1 stably expressed in HEK293 cells at 333 uM measured after 180 secs by Fluo-8 Calcium dye based fluorescence assay relative to control; details: time 180.0 sec; how it was run: as §2
[23] = target: Transient receptor potential cation channel subfamily V member 1 (Homo sapiens) (UniProt Q8NER1); test: Antagonist activity at recombinant human TRPV1 stably expressed in HEK293 cells assessed as inhibition of capsaicin-induced calcium flux at 66.7 uM preincubated for 5 mins followed by capsaicin addition and measured after 180 secs by Fluo-8 Calcium dye based fluorescence assay relative to control; details: time 8.0 min; how it was run: as §3
[24] = target: Transient receptor potential cation channel subfamily V member 1 (Homo sapiens) (UniProt Q8NER1); test: Antagonist activity at recombinant human TRPV1 stably expressed in HEK293 cells assessed as inhibition of capsaicin-induced calcium flux at 133 uM preincubated for 5 mins followed by capsaicin addition and measured after 180 secs by Fluo-8 Calcium dye based fluorescence assay relative to control; details: time 8.0 min; how it was run: as §3
[25] = target: Transient receptor potential cation channel subfamily V member 1 (Homo sapiens) (UniProt Q8NER1); test: Antagonist activity at recombinant human TRPV1 stably expressed in HEK293 cells assessed as inhibition of capsaicin-induced calcium flux at 200 uM preincubated for 5 mins followed by capsaicin addition and measured after 180 secs by Fluo-8 Calcium dye based fluorescence assay relative to control; details: time 8.0 min; how it was run: as §3
[26] = target: Transient receptor potential cation channel subfamily V member 1 (Homo sapiens) (UniProt Q8NER1); test: Antagonist activity at recombinant human TRPV1 stably expressed in HEK293 cells assessed as inhibition of capsaicin-induced calcium flux at 267 uM preincubated for 5 mins followed by capsaicin addition and measured after 180 secs by Fluo-8 Calcium dye based fluorescence assay relative to control; details: time 8.0 min; how it was run: as §3
[27] = target: Transient receptor potential cation channel subfamily V member 1 (Homo sapiens) (UniProt Q8NER1); test: Antagonist activity at recombinant human TRPV1 stably expressed in HEK293 cells assessed as inhibition of capsaicin-induced calcium flux at 333 uM preincubated for 5 mins followed by capsaicin addition and measured after 180 secs by Fluo-8 Calcium dye based fluorescence assay relative to control; details: time 8.0 min; how it was run: as §3
[28] = organism: Homo sapiens; test: Selectivity ratio of IC50 for antagonist activity at human TRPA1 stably expressed in HEK293 cells to IC50 for antagonist activity at recombinant human TRPM8 stably expressed in HEK293 cells
[29] = organism: Homo sapiens; test: Selectivity ratio of IC50 for antagonist activity at human TRPV1 stably expressed in HEK293 cells to IC50 for antagonist activity at recombinant human TRPM8 stably expressed in HEK293 cells
[30] = target: T2, Transient receptor potential cation channel subfamily M member 8; test: Antagonist activity at TRPM8 (unknown origin) expressed in CHO cells assessed as inhibition of D-1607-induced reduction in cell viability by measuring cell viability at 10 uM by celltiter-glo ATP chemiluminescence assay relative to control; details: filed as antagonist
Target sequence in this assay (Q7Z2W7 whole entry, looked up): as the sequence (Q7Z2W7 whole entry) above

T1 sequence (Q8R455 whole entry): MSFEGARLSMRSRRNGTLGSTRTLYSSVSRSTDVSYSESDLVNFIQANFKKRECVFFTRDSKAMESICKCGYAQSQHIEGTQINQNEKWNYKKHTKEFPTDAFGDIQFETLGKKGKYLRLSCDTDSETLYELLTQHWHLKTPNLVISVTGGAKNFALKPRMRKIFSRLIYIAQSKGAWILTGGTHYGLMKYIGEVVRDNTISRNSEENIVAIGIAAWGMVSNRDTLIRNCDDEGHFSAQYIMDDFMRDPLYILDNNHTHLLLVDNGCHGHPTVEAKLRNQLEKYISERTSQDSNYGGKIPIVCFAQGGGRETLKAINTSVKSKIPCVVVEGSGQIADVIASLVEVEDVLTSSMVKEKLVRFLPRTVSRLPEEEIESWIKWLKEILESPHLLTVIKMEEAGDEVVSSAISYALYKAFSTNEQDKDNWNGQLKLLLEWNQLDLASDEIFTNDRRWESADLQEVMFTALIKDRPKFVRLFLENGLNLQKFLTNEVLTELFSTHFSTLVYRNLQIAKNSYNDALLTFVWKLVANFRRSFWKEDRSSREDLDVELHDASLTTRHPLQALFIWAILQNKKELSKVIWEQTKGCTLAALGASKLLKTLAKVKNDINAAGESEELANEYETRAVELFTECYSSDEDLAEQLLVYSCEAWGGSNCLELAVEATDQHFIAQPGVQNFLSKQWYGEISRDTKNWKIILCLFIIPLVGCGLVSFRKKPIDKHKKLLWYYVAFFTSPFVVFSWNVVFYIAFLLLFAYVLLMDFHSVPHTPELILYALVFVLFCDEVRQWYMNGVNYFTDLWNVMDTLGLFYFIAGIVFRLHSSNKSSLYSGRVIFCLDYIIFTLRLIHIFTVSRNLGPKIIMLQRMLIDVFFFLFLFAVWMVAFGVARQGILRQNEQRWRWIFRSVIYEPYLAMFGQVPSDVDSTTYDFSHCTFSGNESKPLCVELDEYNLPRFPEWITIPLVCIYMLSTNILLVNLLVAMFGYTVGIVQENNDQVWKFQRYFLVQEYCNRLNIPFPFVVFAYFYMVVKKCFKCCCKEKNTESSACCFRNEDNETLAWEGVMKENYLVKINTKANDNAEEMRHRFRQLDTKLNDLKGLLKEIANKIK
Chain of Transient receptor potential cation channel subfamily A member 1 (Homo sapiens) (O75762 whole entry): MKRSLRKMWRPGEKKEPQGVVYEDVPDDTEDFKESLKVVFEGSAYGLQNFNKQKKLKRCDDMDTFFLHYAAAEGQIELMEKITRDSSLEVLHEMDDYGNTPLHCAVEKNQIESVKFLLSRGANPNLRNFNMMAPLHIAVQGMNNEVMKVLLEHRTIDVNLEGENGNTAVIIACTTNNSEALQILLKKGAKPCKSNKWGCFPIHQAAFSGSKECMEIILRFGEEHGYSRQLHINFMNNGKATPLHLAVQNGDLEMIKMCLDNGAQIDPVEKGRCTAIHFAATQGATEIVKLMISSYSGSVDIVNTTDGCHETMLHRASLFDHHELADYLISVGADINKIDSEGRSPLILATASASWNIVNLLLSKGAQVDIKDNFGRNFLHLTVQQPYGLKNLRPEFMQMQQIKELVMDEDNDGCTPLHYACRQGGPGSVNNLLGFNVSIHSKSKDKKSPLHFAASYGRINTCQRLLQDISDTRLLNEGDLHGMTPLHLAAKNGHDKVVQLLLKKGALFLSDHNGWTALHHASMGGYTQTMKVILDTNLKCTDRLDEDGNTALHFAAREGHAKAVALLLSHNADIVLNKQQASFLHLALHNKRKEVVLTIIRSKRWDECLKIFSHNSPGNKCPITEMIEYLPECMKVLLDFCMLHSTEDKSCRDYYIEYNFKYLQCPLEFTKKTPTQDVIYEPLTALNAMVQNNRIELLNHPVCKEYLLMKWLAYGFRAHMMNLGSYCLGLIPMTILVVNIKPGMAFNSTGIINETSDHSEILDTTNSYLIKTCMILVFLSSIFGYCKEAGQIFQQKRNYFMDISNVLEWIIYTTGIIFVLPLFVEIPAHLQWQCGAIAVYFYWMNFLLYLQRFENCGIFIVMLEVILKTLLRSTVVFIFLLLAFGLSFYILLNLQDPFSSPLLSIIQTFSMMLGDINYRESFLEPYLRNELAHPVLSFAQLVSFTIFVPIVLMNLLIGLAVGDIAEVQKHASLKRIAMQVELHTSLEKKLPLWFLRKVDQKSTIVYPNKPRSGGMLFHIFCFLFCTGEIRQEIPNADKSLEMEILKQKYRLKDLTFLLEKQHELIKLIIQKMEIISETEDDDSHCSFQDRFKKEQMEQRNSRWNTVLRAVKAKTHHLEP
Chain of Transient receptor potential cation channel subfamily V member 1 (Homo sapiens) (Q8NER1 whole entry): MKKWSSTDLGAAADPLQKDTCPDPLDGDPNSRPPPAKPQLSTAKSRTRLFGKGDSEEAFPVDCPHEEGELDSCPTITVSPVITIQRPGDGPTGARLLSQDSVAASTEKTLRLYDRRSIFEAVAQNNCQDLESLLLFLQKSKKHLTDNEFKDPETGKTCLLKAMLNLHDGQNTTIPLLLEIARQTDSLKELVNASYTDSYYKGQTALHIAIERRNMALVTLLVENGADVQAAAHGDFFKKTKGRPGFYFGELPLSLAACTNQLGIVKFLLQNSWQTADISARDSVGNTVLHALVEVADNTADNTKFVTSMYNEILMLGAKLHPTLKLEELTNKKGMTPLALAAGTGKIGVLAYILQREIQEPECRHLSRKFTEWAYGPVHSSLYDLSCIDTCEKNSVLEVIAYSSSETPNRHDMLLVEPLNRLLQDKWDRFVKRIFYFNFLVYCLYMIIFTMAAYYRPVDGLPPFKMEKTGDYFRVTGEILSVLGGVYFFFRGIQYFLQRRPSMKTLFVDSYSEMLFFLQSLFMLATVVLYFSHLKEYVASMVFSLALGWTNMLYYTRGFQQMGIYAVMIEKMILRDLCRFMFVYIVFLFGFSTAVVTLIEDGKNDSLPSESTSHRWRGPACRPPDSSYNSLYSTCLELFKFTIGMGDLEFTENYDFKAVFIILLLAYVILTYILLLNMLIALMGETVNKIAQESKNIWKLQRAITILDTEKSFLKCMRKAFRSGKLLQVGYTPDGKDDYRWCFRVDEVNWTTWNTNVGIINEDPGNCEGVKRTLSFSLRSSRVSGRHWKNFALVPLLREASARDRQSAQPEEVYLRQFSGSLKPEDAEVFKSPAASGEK

SMILES: C=C(C)[C@@H]1CCC(C)=C[C@H]1c1c(O)cc(CCC)cc1O [CANNABIDIVARIN]
- IC50 [1]: 900 nM
- EC50 [2]: 420 nM

SMILES: CC(C)[C@@H]1CC[C@@H](C)C[C@H]1NC(=O)c1ccc(-c2ccccc2)cc1
- IC50 [3]: 805 nM
- IC50 [4]: 1800 nM
- IC50 [5]: 117 nM
- IC50 [6]: 521 nM
- IC50 [7]: 700 nM
- Activity [8]: -0.83%
- Activity [9]: -0.2%
- Activity [10]: 0.95%
- Activity [11]: 2.1%
- Activity [12]: 3.4%
- inhibition [13]: 18.3%
- inhibition [14]: 24.9%
- inhibition [15]: 18.7%
- inhibition [16]: 16.8%
- inhibition [17]: 11.9%
- Activity [18]: 1.3%
- Activity [19]: 3.6%
- Activity [20]: 4.8%
- Activity [21]: 4.57%
- Activity [22]: 7.9%
- inhibition [23]: -3.6%
- inhibition [24]: -7.44%
- inhibition [25]: -5.89%
- inhibition [26]: 6.79%
- inhibition [27]: 7.64%
- Ratio IC50 [28]: > 400
- Ratio IC50 [29]: > 400

SMILES: CC(C)[C@@H]1CC[C@@H](C)C[C@H]1OC(=O)N1CCc2ccccc2C1
- Activity [30]: 112%

SMILES: C=C1[C@H](C)CC[C@@H](C(C)C)[C@@H]1OC(=O)c1ccccc1
- IC50 [7]: 2000 nM
